Experimental data as given in ChEMBL document CHEMBL4130623, “Discovery of Highly Potent Pinanamine-Based Inhibitors against Amantadine- and Oseltamivir-Resistant Influenza A Viruses” (J Med Chem, 2018).
The source made the active and inactive calls. No cut-off for these calls is given here.

What was measured:
Assay type in all cases: functional, organism-based
Influenza A virus [1] = assay: Antiviral activity against Influenza A virus (A/Guangzhou/GIRD/07/2009 (H1N1)) infected in MDCK cells assessed as reduction in virus-induced cytopathic effect at less than cytotoxic MCC level after 48 hrs by microscopic analysis
Influenza A virus [2] = assay: Antiviral activity against Influenza A virus (A/Guangzhou/GIRD/07/2009 (H1N1)) infected in MDCK cells assessed as reduction in virus-induced cytopathic effect after 48 hrs by microscopic analysis
Procedure, shortened: (§1)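 MDCK monolayers (5×10^4 cells/well, grown 24 h) were rinsed twice, infected with 100 TCID50 virus for 2 h at 37 °C in 5% CO2, and the inoculum was removed. Two-fold serial compound dilutions in DMEM with 1.5 µg/mL trypsin were added and incubated 48 h at 34 °C. CPE percentage was scored by microscope and EC50 fitted by non-linear regression.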

Influenza A virus [3] = assay: Antiviral activity against Influenza A virus (A/HK/68) by CCK-8 reagent based assay
Influenza A virus [4] = assay: Antiviral activity against Influenza A virus (A/WSN/33) by CCK-8 reagent based assay; details: A/WSN/1933(H1N1)
Influenza A virus [5] = assay: Antiviral activity against Influenza A virus (A/HK/68(H3N2)) infected in MDCK cells assessed as reduction in virus-induced cytopathic effect after 48 hrs by microscopic analysis; procedure, shortened: as §1
Influenza A virus [6] = assay: Antiviral activity against Influenza A virus (A/PR/8/34 (H1N1)) infected in MDCK cells assessed as reduction in virus-induced cytopathic effect after 48 hrs by microscopic analysis; details: A/Puerto Rico/8/1934(H1N1); procedure, shortened: as §1
Influenza A virus [7] = assay: Antiviral activity against Influenza A virus (A/WSN/33 (H1N1)) infected in MDCK cells assessed as reduction in virus-induced cytopathic effect after 48 hrs by microscopic analysis; details: A/WSN/1933(H1N1); procedure, shortened: as §1
H3N2 subtype = assay: Antiviral activity against Influenza A virus (A/Aichi/2/68 (H3N2)) infected in MDCK cells assessed as reduction in virus-induced cytopathic effect after 48 hrs by microscopic analysis; details: A/Aichi/2/1968(H3N2); procedure, shortened: as §1
Influenza A virus [8] = assay: Antiviral activity against Influenza A virus (A/duck/HK/Y280/97 (H9N2)) infected in MDCK cells assessed as reduction in virus-induced cytopathic effect after 48 hrs by microscopic analysis; procedure, shortened: as §1
Influenza A virus [9] = assay: Antiviral activity against Influenza A virus (A/duck/Guangdong/1/1996 (H7N3)) infected in MDCK cells assessed as reduction in virus-induced cytopathic effect after 48 hrs by microscopic analysis; procedure, shortened: as §1

SMILES	inhibition (Influenza A virus [1])	EC50 (Influenza A virus [2]) [µM]	Activity (Influenza A virus [3])	Activity (Influenza A virus [4])	also measured
C[C@@H]1C2CC(C[C@H]1NCc1sccc1-c1ccccc1)C2(C)C (single isomer, unassigned)	inactive				
C=Cc1ccsc1CN[C@@H]1CC2CC([C@H]1C)C2(C)C (single isomer, unassigned)		1.82	Active	Active	
NC12CC3CC(CC(C3)C1)C2 [AMANTADINE]		> 100			EC50 (Influenza A virus [5]): 1000 nM; EC50 (Influenza A virus [6]): > 100000 nM; EC50 (Influenza A virus [7]): > 100000 nM
C=C(C)c1csc(CN[C@@H]2CC3CC([C@H]2C)C3(C)C)c1 (single isomer, unassigned)	inactive				
C=Cc1csc(CN[C@@H]2CC3CC([C@H]2C)C3(C)C)c1 (single isomer, unassigned)	inactive		Active	Active	
C[C@@H]1C2CC(C[C@H]1NCc1cc(C3CC3)cs1)C2(C)C (single isomer, unassigned)		6.68	Active	Active	
C[C@@H]1C2CC(C[C@H]1NCc1ccc(Cl)s1)C2(C)C (single isomer, unassigned)	inactive				
Cc1csc(CN[C@@H]2CC3CC([C@H]2C)C3(C)C)c1 (single isomer, unassigned)		0.2	Active	Active	
C[C@@H]1C2CC(C[C@H]1NCc1cc(-c3ccsc3)cs1)C2(C)C (single isomer, unassigned)	inactive				
C[C@@H]1C2CC(C[C@H]1NCc1cccs1)C2(C)C (single isomer, unassigned)		6.42	Active	Active	
C[C@@H]1C2CC(C[C@H]1NCc1ccc(C(C)(C)C)s1)C2(C)C (single isomer, unassigned)	inactive				
C[C@@H]1C2CC(C[C@H]1NCc1ccc(Br)s1)C2(C)C (single isomer, unassigned)	inactive				
Cc1n[nH]cc1CN[C@@H]1CC2CC([C@H]1C)C2(C)C (single isomer, unassigned)	inactive				
C[C@@H]1C2CC(C[C@H]1NCc1cncnc1)C2(C)C (single isomer, unassigned)	inactive				
C[C@@H]1C2CC(C[C@H]1NCc1sccc1C1CCCC1)C2(C)C (single isomer, unassigned)		0.69			
C[C@@H]1C2CC(C[C@H]1NCc1cc(-c3ccccc3)cs1)C2(C)C (single isomer, unassigned)	inactive				
C[C@@H]1C2CC(C[C@H]1NCc1cc(C3CCCCC3)cs1)C2(C)C (single isomer, unassigned)	inactive				
CCCCc1csc(CN[C@@H]2CC3CC([C@H]2C)C3(C)C)c1 (single isomer, unassigned)		0.46			
CSc1ccc(CN[C@@H]2CC3CC([C@H]2C)C3(C)C)s1 (single isomer, unassigned)	inactive		Active	Active	
C[C@@H]1C2CC(C[C@H]1NCc1cc(C3CCCC3)cs1)C2(C)C (single isomer, unassigned)	inactive				

SMILES	inhibition (Influenza A virus [1])	EC50 (Influenza A virus [2]) [µM]	Activity (Influenza A virus [3])	Activity (Influenza A virus [4])	also measured
C[C@@H]1C2CC(C[C@H]1NCc1cnccn1)C2(C)C (single isomer, unassigned)	inactive				
CCc1csc(CN[C@@H]2CC3CC([C@H]2C)C3(C)C)c1 (single isomer, unassigned)	inactive				
C[C@@H]1C2CC(C[C@H]1NCc1sccc1C1CCCCC1)C2(C)C (single isomer, unassigned)	inactive				
CCOC(=O)C1=C[C@@H](OC(CC)CC)[C@H](NC(C)=O)[C@@H](N)C1 [OSELTAMIVIR]					EC50 (H3N2 subtype): 990 nM; EC50 (Influenza A virus [5]): 2300 nM; EC50 (Influenza A virus [8]): > 10 µM; EC50 (Influenza A virus [6]): 130 nM; EC50 (Influenza A virus [7]): 400 nM; EC50 (Influenza A virus [9]): 2670 nM
C[C@@H]1C2CC(C[C@H]1NCc1ccco1)C2(C)C (single isomer, unassigned)	inactive				
CCOc1ccsc1CN[C@@H]1CC2CC([C@H]1C)C2(C)C (single isomer, unassigned)	inactive		Active	Active	
CCCc1ccsc1CN[C@@H]1CC2CC([C@H]1C)C2(C)C (single isomer, unassigned)	inactive		Active	Active	
C[C@@H]1C2CC(C[C@H]1NCc1ccc(-c3ccc(Br)s3)s1)C2(C)C (single isomer, unassigned)	inactive				
C[C@@H]1C2CC(C[C@H]1NCc1sccc1-c1ccsc1)C2(C)C (single isomer, unassigned)	inactive				
Cc1csc(CN[C@@H]2CC3CC([C@H]2C)C3(C)C)n1 (single isomer, unassigned)		75	Active	Active	
C[C@@H]1C2CC(C[C@H]1NCc1ccoc1)C2(C)C (single isomer, unassigned)		60.5			
CCCCc1ccsc1CN[C@@H]1CC2CC([C@H]1C)C2(C)C (single isomer, unassigned)		10.3	Active	Active	
Cc1ccsc1CN[C@@H]1C[C@H]2C[C@@H]([C@H]1C)C2(C)C	inactive		Active	Active	
CCCc1csc(CN[C@@H]2CC3CC([C@H]2C)C3(C)C)c1 (single isomer, unassigned)	inactive		Active	Active	
CCc1ccsc1CN[C@@H]1CC2CC([C@H]1C)C2(C)C (single isomer, unassigned)	inactive		Active	Active	
CCc1ccc(CN[C@@H]2CC3CC([C@H]2C)C3(C)C)s1 (single isomer, unassigned)	inactive				
C[C@@H]1C2CC(C[C@H]1NCc1sccc1Br)C2(C)C (single isomer, unassigned)	inactive		Active	Active	
C[C@@H]1C2CC(C[C@H]1NCc1cc(Br)cs1)C2(C)C (single isomer, unassigned)		5.16	Active	Active	
C[C@@H]1C2CC(C[C@H]1NCc1ccsc1)C2(C)C (single isomer, unassigned)		28.6	Active	Active	
Cc1ccc(CN[C@@H]2CC3CC([C@H]2C)C3(C)C)s1 (single isomer, unassigned)	inactive		Active	Active	
